Experimental data from ChEMBL document CHEMBL1137500, “Inhibitors of type III secretion in Yersinia: design, synthesis and multivariate QSAR of 2-arylsulfonylamino-benzanilides” (Bioorg Med Chem, 2007).
The source made the active and inactive calls. The rule behind the calls is not given here.

Legend:
[1] = test system: Yersinia pseudotuberculosis; test: Effect on T3S in Yersinia pseudotuberculosis 3 pIB29 assessed as inhibition of light emission at 10 uM by luciferase reporter gene assay
Summary of the method: (§1)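 Strain YPIII-pIB29 (yopE-luxAB transcriptional fusion, lacking YopH), grown overnight at ambient temperature in BHI with 5 mM EGTA and 20 mM MgCl2 to deplete calcium, then adjusted to OD600 0.15-0.25. Compounds in DMSO (≤1% final) at 100, 50, 20 or 10 µM final, in triplicate. Plates shaken 1 h at ambient temperature, then 2 h at 37 °C. Decanal added within 30 min and luminescence read at once. Result is % inhibition of light versus control.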

[2] = test system: Yersinia pseudotuberculosis; test: Growth inhibition of Yersinia pseudotuberculosis; type: functional, organism-based
Summary of the method: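 Wild-type YPIII-pIB102 diluted to OD600 0.05-0.1 in BHI with 2.5 mM CaCl2. Grown at 37 °C with shaking, with compound at 10, 20, 50 or 100 µM. Absorbance read at 600 nm periodically, or at 595 nm hourly, over six hours and compared with the control growth curve.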

[3] = test system: Yersinia pseudotuberculosis; test: Effect on T3S in Yersinia pseudotuberculosis 3 pIB29 assessed as inhibition of light emission at 100 uM by luciferase reporter gene assay; summary of the method: as §1
[4] = test system: Yersinia pseudotuberculosis; test: Effect on T3S in Yersinia pseudotuberculosis 3 pIB29 assessed as inhibition of light emission at 20 uM by luciferase reporter gene assay; summary of the method: as §1
[5] = test system: Yersinia pseudotuberculosis; test: Effect on T3S in Yersinia pseudotuberculosis 3 pIB29 assessed as inhibition of light emission at 50 uM by luciferase reporter gene assay; summary of the method: as §1
[6] = target: Tyrosine-protein phosphatase YopH (Yersinia pseudotuberculosis serotype I (strain IP32953)) (UniProt P08538); test: Inhibition of Yersinia pseudotuberculosis YP3-pIB102 YopH at 100 uM
Summary of the method: (§2)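 Strain YPIII-pIB102 grown overnight at 26 °C in BHI with 25 µg/ml chloramphenicol. Diluted to OD600 0.08 in calcium-depleted BHI (5 mM EGTA, 20 mM MgCl2), with compound at 100, 50, 20 or 10 µM, and shaken 2 h at 37 °C. Culture aliquot added to 25 mM p-nitrophenyl phosphate, 40 mM MES pH 5.0 and 1.6 mM DTT for 15 min at 37 °C. Stopped with NaOH and read at A405. Triplicates; result is % inhibition of secreted YopH activity.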

[7] = target: Tyrosine-protein phosphatase YopH (Yersinia pseudotuberculosis serotype I (strain IP32953)) (UniProt P08538); test: Inhibition of Yersinia pseudotuberculosis YP3-pIB102 YopH at 10 uM; summary of the method: as §2
[8] = target: Tyrosine-protein phosphatase YopH (Yersinia pseudotuberculosis serotype I (strain IP32953)) (UniProt P08538); test: Inhibition of Yersinia pseudotuberculosis YP3-pIB102 YopH at 20 uM; summary of the method: as §2
[9] = target: Tyrosine-protein phosphatase YopH (Yersinia pseudotuberculosis serotype I (strain IP32953)) (UniProt P08538); test: Inhibition of Yersinia pseudotuberculosis YP3-pIB102 YopH at 50 uM; summary of the method: as §2

Tyrosine-protein phosphatase YopH (Yersinia pseudotuberculosis serotype I (strain IP32953)), sequence (P08538 whole entry): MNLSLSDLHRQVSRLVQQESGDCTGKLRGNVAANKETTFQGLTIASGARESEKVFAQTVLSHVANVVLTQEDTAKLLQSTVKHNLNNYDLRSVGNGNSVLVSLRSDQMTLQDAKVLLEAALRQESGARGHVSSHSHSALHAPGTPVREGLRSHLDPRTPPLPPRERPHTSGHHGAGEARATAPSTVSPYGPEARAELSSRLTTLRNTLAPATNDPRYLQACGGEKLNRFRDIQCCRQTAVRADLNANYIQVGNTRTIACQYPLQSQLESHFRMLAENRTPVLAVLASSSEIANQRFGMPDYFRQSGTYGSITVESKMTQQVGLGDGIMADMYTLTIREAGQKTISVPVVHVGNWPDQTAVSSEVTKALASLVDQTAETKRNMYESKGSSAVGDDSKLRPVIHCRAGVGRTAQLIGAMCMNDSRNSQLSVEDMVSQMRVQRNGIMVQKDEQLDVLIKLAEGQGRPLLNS

| SMILES | inhibition [1] | Activity [2] | inhibition [3] | inhibition [4] | inhibition [5] | inhibition [6] | inhibition [7] | inhibition [8] | inhibition [9] |
| --- | --- | --- | --- | --- | --- | --- | --- | --- | --- |
| O=C(Nc1ccc(F)cc1)c1cc(Cl)ccc1NS(=O)(=O)c1cc(Cl)cc(Cl)c1O | 13% | inactive | 88% | 43% | 79% | – | – | – | – |
| O=C(Nc1ccc(F)cc1)c1cc(F)c(F)cc1NS(=O)(=O)c1cccc(F)c1 | 22% | inactive | 75% | 51% | 71% | 70% | 27% | 54% | 63% |
| O=C(Nc1ccc(F)c(F)c1)c1cc(F)c(F)cc1NS(=O)(=O)c1cccc([N+](=O)[O-])c1 | -2% | inactive | 49% | 2% | 23% | – | – | – | – |
| O=C(Nc1ccccc1)c1cc(Cl)ccc1NS(=O)(=O)c1cccc2nsnc12 | -2% | inactive | 20% | 1% | 9% | – | – | – | – |
| O=C(Nc1ccc(Cl)c(Cl)c1)c1cc(Cl)ccc1NS(=O)(=O)c1cccc2nsnc12 | 48% | inactive | 62% | 68% | 69% | 63% | 19% | 62% | 66% |
| COc1ccc(NC(=O)c2ccc(Cl)cc2NS(=O)(=O)c2ccc(Cl)c(Cl)c2)cc1 | 43% | inactive | 72% | 67% | 72% | 34% | 35% | 60% | 35% |
| O=C(Nc1ccc(Cl)c(Cl)c1)c1ccc(Cl)cc1NS(=O)(=O)c1cccc2nsnc12 | 35% | inactive | 68% | 61% | 71% | – | – | – | – |
| CC(=O)c1ccc(S(=O)(=O)Nc2cc(Cl)ccc2C(=O)Nc2ccc(F)c(Cl)c2)cc1 | 11% | inactive | 72% | 33% | 70% | – | – | – | – |
| O=C(Nc1ccc(F)c(F)c1)c1ccc(Cl)cc1NS(=O)(=O)c1cc(Cl)cc(Cl)c1O | 15% | inactive | 87% | 50% | 86% | – | – | – | – |
| O=C(Nc1ccc(Cl)c(Cl)c1)c1ccccc1NS(=O)(=O)c1cccc2nsnc12 | 5% | inactive | 13% | 10% | 11% | – | – | – | – |
| O=C(Nc1ccc2c(c1)OCO2)c1ccc(Cl)cc1NS(=O)(=O)c1ccc(Cl)c(Cl)c1 | 37% | inactive | 69% | 66% | 74% | 59% | 33% | 60% | 64% |
| O=C(Nc1cccc(Cl)c1)c1cc(Cl)ccc1NS(=O)(=O)c1cccc2nsnc12 | 3% | inactive | 55% | 13% | 47% | – | – | – | – |
| O=C(Nc1ccc2c(c1)OCO2)c1ccc(Cl)cc1NS(=O)(=O)c1ccccc1 | 4% | inactive | 15% | 7% | 10% | 34% | 14% | 19% | 25% |
| O=C(Nc1ccc(F)cc1)c1ccc(Cl)cc1NS(=O)(=O)c1ccc(Cl)c(Cl)c1 | – | inactive | – | – | – | – | – | – | – |
| O=C(Nc1ccc(Cl)c(Cl)c1)c1cc(Cl)ccc1NS(=O)(=O)c1ccccc1 | 58% | inactive | 70% | 70% | 73% | – | – | – | – |
| O=C(Nc1ccc(F)c(F)c1)c1ccc(Cl)cc1NS(=O)(=O)c1cccc2nsnc12 | 9% | inactive | 63% | 17% | 50% | – | – | – | – |
| Cc1ccc(S(=O)(=O)Nc2cc(F)c(F)cc2C(=O)Nc2ccc(Cl)c(Cl)c2)cc1 | 57% | inactive | 2% | 9% | 1% | – | – | – | – |
| CN(C)c1ccc(NC(=O)c2cc(Cl)ccc2NS(=O)(=O)c2ccccc2)cc1 | 0% | inactive | 1% | 1% | 2% | – | – | – | – |
| O=C(Nc1ccc2cccnc2c1)c1cc(Cl)ccc1NS(=O)(=O)c1ccccc1 | 0% | inactive | 10% | 2% | 7% | – | – | – | – |
| O=C(Nc1ccc(Cl)c(Cl)c1)c1cc(F)c(F)cc1NS(=O)(=O)c1cccc2nsnc12 | 9% | inactive | 80% | 39% | 66% | – | – | – | – |
| O=C(Nc1ccc(Cl)cc1)c1ccccc1NS(=O)(=O)c1cccc2nsnc12 | -1% | inactive | 18% | 5% | 12% | – | – | – | – |
| CN(C)c1ccc(NC(=O)c2cc(Cl)ccc2NS(=O)(=O)c2cccc([N+](=O)[O-])c2)cc1 | 3% | inactive | 7% | 4% | 8% | – | – | – | – |
| O=C(Nc1ccc2cccnc2c1)c1cc(Cl)ccc1NS(=O)(=O)c1ccc(Cl)c(Cl)c1 | 18% | inactive | 52% | 51% | 59% | – | – | – | – |
| O=C(Nc1ccc(F)c(Cl)c1)c1cc(Cl)ccc1NS(=O)(=O)c1ccc(Cl)c(Cl)c1 | – | inactive | – | – | – | – | – | – | – |
| O=C(Nc1ccc(Cl)c(Cl)c1)c1cc(F)c(F)cc1NS(=O)(=O)c1cc(Cl)cc(Cl)c1O | 69% | inactive | 92% | 85% | 92% | 81% | 57% | 82% | 80% |
| O=C(Nc1ccc(Cl)c(Cl)c1)c1cc(F)c(F)cc1NS(=O)(=O)c1cccc([N+](=O)[O-])c1 | 9% | inactive | 90% | 33% | 79% | 81% | 26% | 67% | 74% |
| COc1ccc(NC(=O)c2ccc(Cl)cc2NS(=O)(=O)c2cccc(F)c2)cc1 | 5% | inactive | 51% | 9% | 32% | – | – | – | – |
